Data: ChEMBL document CHEMBL1154352, “Toll-like receptor 7 selective synthetic oligoribonucleotide agonists: synthesis and structure-activity relationship studies” (J Med Chem, 2009)
Activity calls are given as the source filed them. The calls are words filed in the database; no cut-off is given here.

Columns and labels:
[1] = Metabolic stability in human serum assessed as full length product remaining after 10 mins by HPLC; type: ADME, cell-free; conditions: read-out: Stability
How it was run: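 About 0.5 A260 units compound in 1% human serum in PBS, 37 °C; aliquot taken at 10 min, analysed by anion-exchange HPLC for percent intact full-length product.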

[2] = biological target: T1, Toll-like receptor 8 (Homo sapiens) (UniProt Q9NR97); experiment: Activation of human TLR8 expressed in HEK293XL assessed as fold induction of NF-kappaB activity at 50 ug/ml after 18 hrs by reporter gene assay relative to control
T1 sequence (whole entry): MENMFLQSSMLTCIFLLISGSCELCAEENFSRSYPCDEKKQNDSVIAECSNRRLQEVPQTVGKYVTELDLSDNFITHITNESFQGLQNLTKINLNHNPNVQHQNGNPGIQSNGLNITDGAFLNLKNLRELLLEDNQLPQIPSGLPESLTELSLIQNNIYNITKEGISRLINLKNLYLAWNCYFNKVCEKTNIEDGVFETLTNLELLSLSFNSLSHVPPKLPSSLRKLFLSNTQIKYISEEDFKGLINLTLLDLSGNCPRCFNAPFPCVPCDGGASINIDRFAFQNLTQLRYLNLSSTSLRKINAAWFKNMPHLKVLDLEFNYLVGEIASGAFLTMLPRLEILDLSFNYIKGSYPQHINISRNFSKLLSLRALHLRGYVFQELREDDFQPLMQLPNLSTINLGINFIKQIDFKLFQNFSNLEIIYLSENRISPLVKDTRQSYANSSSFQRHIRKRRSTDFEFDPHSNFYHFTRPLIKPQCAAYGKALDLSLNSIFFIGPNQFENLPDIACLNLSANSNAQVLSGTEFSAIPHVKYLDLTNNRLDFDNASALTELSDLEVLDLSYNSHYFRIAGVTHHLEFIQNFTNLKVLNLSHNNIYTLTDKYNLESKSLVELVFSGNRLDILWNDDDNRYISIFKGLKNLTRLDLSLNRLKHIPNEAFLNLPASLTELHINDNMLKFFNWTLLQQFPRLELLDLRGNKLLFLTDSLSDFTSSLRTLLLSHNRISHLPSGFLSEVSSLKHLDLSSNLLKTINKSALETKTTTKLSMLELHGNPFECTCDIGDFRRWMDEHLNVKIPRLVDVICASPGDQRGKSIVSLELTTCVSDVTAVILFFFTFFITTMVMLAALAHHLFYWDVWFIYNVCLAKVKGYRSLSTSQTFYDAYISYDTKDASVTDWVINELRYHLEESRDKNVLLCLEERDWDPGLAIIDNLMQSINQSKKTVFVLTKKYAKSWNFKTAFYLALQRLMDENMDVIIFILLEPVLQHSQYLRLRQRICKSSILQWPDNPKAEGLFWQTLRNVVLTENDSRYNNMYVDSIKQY
How it was run: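 HEK293 cells stably expressing human TLR7 or TLR8, transiently transfected with SEAP reporter plasmid; medium replaced, SIMRA compounds added, 18 h incubation. Supernatant SEAP measured by QuantiBlue; expressed as fold increase in NF-κB activity over PBS control. Tabulated data at 50 μg/mL, representative of three independent experiments.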

[3] = biological target: Toll-like receptor 3 (Homo sapiens) (UniProt O15455); experiment: Activation of human TLR3 expressed in HEK293 assessed as induction of NF-kappaB activity reporter gene assay; type: cell-based
PBMC [4] = experiment: Immunomodulatory activity in human PBMC assessed as induction of IL12 at 50 ug/ml after 24 hrs; type: functional, cell-based
How it was run: (§1)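 Human PBMCs plated at 5 × 10^6 cells/mL; compounds dissolved in PBS added at various concentrations, 37 °C for 24 h. Supernatant cytokines/chemokines quantified with human Luminex multiplex kit.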

PBMC [5] = experiment: Immunomodulatory activity in human PBMC assessed as induction of TNFalpha at 50 ug/ml after 24 hrs; type: functional, cell-based; how it was run: as §1
PBMC [6] = experiment: Immunomodulatory activity in human PBMC assessed as induction of IFNalpha at 50 ug/ml after 24 hrs; type: functional, cell-based; how it was run: as §1
PBMC [7] = experiment: Immunomodulatory activity in human PBMC assessed as induction of MIP1alpha at 50 ug/ml after 24 hrs; type: functional, cell-based; how it was run: as §1
PBMC [8] = experiment: Immunomodulatory activity in human PBMC assessed as induction of MIP1beta at 50 ug/ml after 24 hrs; type: functional, cell-based; how it was run: as §1
PBMC [9] = experiment: Immunomodulatory activity in human PBMC assessed as induction of IP10 at 50 ug/ml after 24 hrs; type: functional, cell-based; how it was run: as §1
PBMC [10] = experiment: Immunomodulatory activity in human PBMC assessed as induction of MCP1 at 50 ug/ml after 24 hrs; type: functional, cell-based; how it was run: as §1
PBMC [11] = experiment: Immunomodulatory activity in human PBMC assessed as induction of IL6 at 50 ug/ml after 24 hrs; type: functional, cell-based; how it was run: as §1
PBMC [12] = experiment: Immunomodulatory activity in human PBMC assessed as induction of IL1-beta at 50 ug/ml after 24 hrs; type: functional, cell-based; how it was run: as §1
Homo sapiens [13] = species: Homo sapiens; experiment: Immunostimulatory activity in human pDC assessed as induction of IP10 at 100 ug/ml after 24 hrs; type: functional
How it was run: (§2)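 Human pDCs plated at 1 × 10^6 cells/mL; compounds in PBS added, 37 °C for 24 h; supernatant cytokines/chemokines by human Luminex multiplex kit.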

Homo sapiens [14] = species: Homo sapiens; experiment: Immunostimulatory activity in human pDC assessed as induction of IL6 at 100 ug/ml after 24 hrs; type: functional; how it was run: as §2
Homo sapiens [15] = species: Homo sapiens; experiment: Immunostimulatory activity in human mDC assessed as induction of IFNalpha at 100 ug/ml after 24 hrs; type: functional
How it was run: (§3)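 Human mDCs isolated from PBMCs by CD19+ B-cell depletion then BDCA1 positive selection; plated at 1 × 10^6 cells/mL, compounds in PBS, 37 °C for 24 h; supernatant cytokines by human Luminex multiplex. Representative of four independent experiments.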

Homo sapiens [16] = species: Homo sapiens; experiment: Immunostimulatory activity in human mDC assessed as induction of IP10 at 100 ug/ml after 24 hrs; type: functional; how it was run: as §3
Homo sapiens [17] = species: Homo sapiens; experiment: Immunostimulatory activity in human mDC assessed as induction of IL12 at 100 ug/ml after 24 hrs; type: functional; how it was run: as §3
Homo sapiens [18] = species: Homo sapiens; experiment: Immunostimulatory activity in human mDC assessed as induction of IL6 at 100 ug/ml after 24 hrs; type: functional; how it was run: as §3
Homo sapiens [19] = species: Homo sapiens; experiment: Immunostimulatory activity in human mDC assessed as induction of TNFalpha at 100 ug/ml after 24 hrs; type: functional; how it was run: as §3
Homo sapiens [20] = species: Homo sapiens; experiment: Immunostimulatory activity in human pDC assessed as induction of IFNalpha at 100 ug/ml after 24 hrs; type: functional; how it was run: as §2

Chain of Toll-like receptor 3 (Homo sapiens) (O15455 whole entry): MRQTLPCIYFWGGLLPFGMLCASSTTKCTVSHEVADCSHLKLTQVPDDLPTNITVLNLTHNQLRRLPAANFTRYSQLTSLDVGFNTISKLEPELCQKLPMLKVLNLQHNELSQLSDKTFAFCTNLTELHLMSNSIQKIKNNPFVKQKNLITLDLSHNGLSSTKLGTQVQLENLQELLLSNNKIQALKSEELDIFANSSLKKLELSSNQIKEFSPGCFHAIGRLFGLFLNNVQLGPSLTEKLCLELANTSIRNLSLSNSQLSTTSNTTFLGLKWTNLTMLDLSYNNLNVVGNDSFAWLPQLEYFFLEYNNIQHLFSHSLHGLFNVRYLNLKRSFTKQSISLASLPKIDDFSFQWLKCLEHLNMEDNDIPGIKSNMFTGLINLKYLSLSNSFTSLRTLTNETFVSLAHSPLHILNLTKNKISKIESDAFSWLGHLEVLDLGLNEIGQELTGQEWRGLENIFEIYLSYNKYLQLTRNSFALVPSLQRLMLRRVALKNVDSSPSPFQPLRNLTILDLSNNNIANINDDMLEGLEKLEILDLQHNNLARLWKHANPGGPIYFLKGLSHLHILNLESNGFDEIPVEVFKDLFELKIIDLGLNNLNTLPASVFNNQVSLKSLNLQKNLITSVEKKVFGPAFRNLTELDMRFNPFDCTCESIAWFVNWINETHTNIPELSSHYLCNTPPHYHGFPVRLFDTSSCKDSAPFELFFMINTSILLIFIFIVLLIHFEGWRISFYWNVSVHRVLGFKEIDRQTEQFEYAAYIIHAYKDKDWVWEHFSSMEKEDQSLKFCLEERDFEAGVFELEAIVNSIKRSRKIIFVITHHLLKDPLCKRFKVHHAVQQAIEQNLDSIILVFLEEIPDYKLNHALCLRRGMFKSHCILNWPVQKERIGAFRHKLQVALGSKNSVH

SMILES | remaining at 10 min [1] | fold change (FC) [2] | Activity [3] | Activity (PBMC [4]) | Activity (PBMC [5]) | Activity (PBMC [6]) | Activity (PBMC [7]) | Activity (PBMC [8]) | Activity (PBMC [9]) | Activity (PBMC [10]) | Activity (PBMC [11]) | Activity (PBMC [12]) | Activity (Homo sapiens [13]) | Activity (Homo sapiens [14]) | Activity (Homo sapiens [15]) | Activity (Homo sapiens [16]) | Activity (Homo sapiens [17]) | Activity (Homo sapiens [18]) | Activity (Homo sapiens [19]) | Activity (Homo sapiens [20])
Nc1ccn([C@@H]2O[C@H](COP(=O)(S)O[C@H]3[C@@H](O)[C@H](n4cnc5c(=O)[nH]c(N)nc54)O[C@@H]3COP(=O)(S)O[C@H]3[C@@H](O)[C@H](n4ccc(=O)[nH]c4=O)O[C@@H]3COP(=O)(S)OCCCO)[C@@H](OP(=O)(S)OC[C@H]3O[C@@H](n4ccc(=O)[nH]c4=O)[C@H](O)[C@@H]3OP(=O)(S)OC[C@H]3O[C@@H](n4cnc5c(=O)[nH]c(N)nc54)[C@H](O)[C@@H]3OP(=O)(S)OC[C@H]3O[C@@H](n4ccc(N)nc4=O)[C@H](O)[C@@H]3OP(=O)(S)OC[C@H]3O[C@@H](n4ccc(=O)[nH]c4=O)[C@H](O)[C@@H]3OP(=O)(S)OC[C@H]3O[C@@H](n4ccc(=O)[nH]c4=O)[C@H](O)[C@@H]3OP(=O)(S)OC[C@H]3O[C@@H](n4cnc5c(=O)[nH]c(N)nc54)[C@H](O)[C@@H]3OP(=O)(S)OC[C@H]3O[C@@H](n4ccc(=O)[nH]c4=O)[C@H](O)[C@@H]3OP(=O)(S)OC[C@H]3O[C@@H](n4cnc5c(=O)[nH]c(N)nc54)[C@H](O)[C@@H]3OP(=O)(S)OCC(O)COP(=O)(S)O[C@H]3[C@@H](O)[C@H](n4cnc5c(=O)[nH]c(N)nc54)O[C@@H]3COP(=O)(S)O[C@H]3[C@@H](O)[C@H](n4ccc(=O)[nH]c4=O)O[C@@H]3COP(=O)(S)O[C@H]3[C@@H](O)[C@H](n4cnc5c(=O)[nH]c(N)nc54)O[C@@H]3COP(=O)(S)O[C@H]3[C@@H](O)[C@H](n4ccc(=O)[nH]c4=O)O[C@@H]3COP(=O)(S)O[C@H]3[C@@H](O)[C@H](n4ccc(=O)[nH]c4=O)O[C@@H]3COP(=O)(S)O[C@H]3[C@@H](O)[C@H](n4ccc(N)nc4=O)O[C@@H]3COP(=O)(S)O[C@H]3[C@@H](O)[C@H](n4cnc5c(=O)[nH]c(N)nc54)O[C@@H]3COP(=O)(S)O[C@H]3[C@@H](O)[C@H](n4ccc(=O)[nH]c4=O)O[C@@H]3COP(=O)(S)O[C@H]3[C@@H](O)[C@H](n4ccc(N)nc4=O)O[C@@H]3COP(=O)(S)O[C@H]3[C@@H](O)[C@H](n4cnc5c(=O)[nH]c(N)nc54)O[C@@H]3COP(=O)(S)O[C@H]3[C@@H](O)[C@H](n4ccc(=O)[nH]c4=O)O[C@@H]3COP(=O)(S)OCCCO)[C@H]2O)c(=O)n1 (some centres undefined) | 78% | 9.2 | inactive | 570 pg/mL | 541 pg/mL | 56 pg/mL | 4760 pg/mL | 5730 pg/mL | 24 pg/mL | 46700 pg/mL | 3980 pg/mL | 568 pg/mL | Active | Active | Active | Active | Active | Active | Active | 
Nc1ncnc2c1ncn2[C@@H]1O[C@H](CO)[C@@H](OP(=O)(S)OC[C@H]2O[C@@H](n3cnc4c(N)ncnc43)[C@H](O)[C@@H]2OP(=O)(S)OC[C@H]2O[C@@H](n3cnc4c(N)ncnc43)[C@H](O)[C@@H]2OP(=O)(S)OC[C@H]2O[C@@H](n3cnc4c(N)ncnc43)[C@H](O)[C@@H]2OP(=O)(S)OC[C@H]2O[C@@H](n3cnc4c(N)ncnc43)[C@H](O)[C@@H]2OP(=O)(S)OC[C@H]2O[C@@H](n3cnc4c(N)ncnc43)[C@H](O)[C@@H]2OP(=O)(S)OC[C@H]2O[C@@H](n3cnc4c(N)ncnc43)[C@H](O)[C@@H]2OP(=O)(S)OC[C@H]2O[C@@H](n3cnc4c(N)ncnc43)[C@H](O)[C@@H]2OP(=O)(S)OC[C@H]2O[C@@H](n3cnc4c(N)ncnc43)[C@H](O)[C@@H]2OP(=O)(S)OC[C@H]2O[C@@H](n3cnc4c(N)ncnc43)[C@H](O)[C@@H]2OP(=O)(S)OC[C@H]2O[C@@H](n3cnc4c(N)ncnc43)[C@H](O)[C@@H]2OP(=O)(S)OCC(O)COP(=O)(S)O[C@H]2[C@@H](O)[C@H](n3cnc4c(N)ncnc43)O[C@@H]2COP(=O)(S)O[C@H]2[C@@H](O)[C@H](n3cnc4c(N)ncnc43)O[C@@H]2COP(=O)(S)O[C@H]2[C@@H](O)[C@H](n3cnc4c(N)ncnc43)O[C@@H]2COP(=O)(S)O[C@H]2[C@@H](O)[C@H](n3cnc4c(N)ncnc43)O[C@@H]2COP(=O)(S)O[C@H]2[C@@H](O)[C@H](n3cnc4c(N)ncnc43)O[C@@H]2COP(=O)(S)O[C@H]2[C@@H](O)[C@H](n3cnc4c(N)ncnc43)O[C@@H]2COP(=O)(S)O[C@H]2[C@@H](O)[C@H](n3cnc4c(N)ncnc43)O[C@@H]2COP(=O)(S)O[C@H]2[C@@H](O)[C@H](n3cnc4c(N)ncnc43)O[C@@H]2COP(=O)(S)O[C@H]2[C@@H](O)[C@H](n3cnc4c(N)ncnc43)O[C@@H]2COP(=O)(S)O[C@H]2[C@@H](O)[C@H](n3cnc4c(N)ncnc43)O[C@@H]2COP(=O)(S)O[C@H]2[C@@H](O)[C@H](n3cnc4c(N)ncnc43)O[C@@H]2CO)[C@H]1O (some centres undefined) | 92% | 0.7 | inactive | 138 pg/mL | 0 pg/mL | 12 pg/mL | 43 pg/mL | 83 pg/mL | 4 pg/mL | 724 pg/mL | 12 pg/mL | 28 pg/mL | inactive | inactive | inactive | inactive | inactive | inactive | inactive | inactive
